# Compound activity: PubChem BioAssay, Broad Institute
# A selection: hits, their analogues and other compounds. The true share with any hit is near 2.3%.
# Cneo AK release = Cryptococcus neoformans lysis via adenylate kinase release; C. neoformans lysis, adenylate kinase release luminescence, 4 h; normalised: neutral wells 0, clomiphene wells 100; 0.2% of 360,000 active; lysis activity, % at 15 µM;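 active = mean lysis activity across replicates of at least 80%, whatever share of replicates individually reach that level; inactive = mean lysis activity below 80%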
#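 Test system: log-phase Cryptococcus neoformans yeast cells. Input: 5 × 10^6 yeast cells/mL. Medium: fresh YPD growth medium. Doses: single dose. Incubation: static 4 h at 37 °C with compound, 1 h detection. Measured by: luminescent adenylate kinase detection reagent. Read-out: signal increase indicating cell lysis. Benchmarks: Clomiphene.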
# ERp5 inh = inhibitors of human ERp5; ERp5 insulin aggregation, absorbance 650 nm, 90 min; inhibition, % at 9.99 µM; 0.05% of 350,000 active; AID 651711;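 active = mean replicate inhibition above about 25%, with every replicate also reaching it, limit read from the data, passing the limit was not always enough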
# Target sequence (Q15084 whole entry, looked up): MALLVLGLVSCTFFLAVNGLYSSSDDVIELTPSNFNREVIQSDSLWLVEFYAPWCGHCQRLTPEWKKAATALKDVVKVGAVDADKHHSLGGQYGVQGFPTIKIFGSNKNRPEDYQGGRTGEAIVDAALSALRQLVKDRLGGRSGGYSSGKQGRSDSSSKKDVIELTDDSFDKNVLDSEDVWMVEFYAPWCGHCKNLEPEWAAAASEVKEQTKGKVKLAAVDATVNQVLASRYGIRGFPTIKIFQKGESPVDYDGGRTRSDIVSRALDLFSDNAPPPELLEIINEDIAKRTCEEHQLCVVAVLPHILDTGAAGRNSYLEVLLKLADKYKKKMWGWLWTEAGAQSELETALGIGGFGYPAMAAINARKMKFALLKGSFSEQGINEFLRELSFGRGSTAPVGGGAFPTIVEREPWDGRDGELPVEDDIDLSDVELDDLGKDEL
# DENV2 CPE = DENV2-induced cell death inhibition. DENV2-infected cells, cytopathic effect rescue, plate reader. CPE inhibition, % at 9.99 µM. 1.7% of 350,000 active. AID 651640; in the data active = CPE inhibition above about 20%, passing the limit was not always enough; tested in BHK-21 cells;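 also: 0% = median of neutral control wells and 100% = median of positive control wells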
# CFTR F508del cor = CFTR F508del correction in bronchial cells. CFBE cells, YFP halide quenching; stimulated with forskolin plus potentiator P3; % fluorescence drop versus neutral controls. activity (quench increase), % at 7.58 µM. 0.36% of 350,000 active. AID 720511;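 active = mean added fluorescence quench of at least 8% versus neutral control, with both replicates also reaching 8%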;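 also: cells transiently co-express mutant CFTR-F508del with the halide-sensitive YFP; corrector assay measuring rescue of mutant channel to the surface after 24 h compound exposure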
# PDI inh = PDI (human) enzyme inhibition | PDI insulin aggregation turbidity, A650, 90 min | inhibition, % at 10 µM | 0.052% of 350,000 active | AID 588391;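 active = mean inhibition across replicates of 30% or more, whatever share of single replicates reach that level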
# C2C12 statin = suppressors of simvastatin-induced myotoxicity in C2C12 myotubes. ATP luminescence, 48 h; scaled: DMSO 0, geranylgeraniol control 100. rescue of ATP level, % at 7.49 µM. 0.78% of 330,000 active;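 active = mean ATP rescue above about 67%, or every replicate alone reaching that limit, limit read from the data, passing the limit was not always enough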;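 also: myotubes were challenged with 10 µM simvastatin during compound exposure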
# The depositor's hits bear a star; ? = inconclusive; nt = not tested or not shown; ! = a repeat was not active.
SMILES,Cneo AK release,ERp5 inh,DENV2 CPE,CFTR F508del cor,PDI inh,C2C12 statin
O=C1C=CC(O)(c2cc(=O)c3c(O)cc(O)cc3o2)C=C1,-2.6,7.9,-14.1,16.6*,7.0,-59.3
C[C@@H]1CN([C@@H](C)CO)C(=O)c2cc(C#Cc3ccccn3)cnc2O[C@H]1CN(C)Cc1ccccc1,nt,nt,nt,-1.5,nt,47.5
Cc1ccc(S(=O)(=O)N(C)C[C@H]2Oc3ccc(NC(=O)CCC(F)(F)F)cc3C(=O)N([C@@H](C)CO)C[C@@H]2C)cc1,1.1,-3.9,4.5,-0.8,nt,-5.9
CNc1cncc(-c2cccc(C(C)=O)c2)n1,4.6,5.7,31.3*,2.4,-24.0,3.1
O=C(Cc1ccccc1)N[C@H]1C=C[C@H](CC(=O)N2CCOCC2)O[C@@H]1CO,-2.2,-5.1,1.5,-1.4,nt,-17.4
COc1ccc(COc2cc(-c3cccc(OC)c3)nc3ccc(NC(=O)c4ccc(OC)cc4)cc23)cc1,-3.6,2.5,3.1,8.2*,6.8,-62.3
C#CCN(C[C@H]1[C@H](OC(=O)Nc2c(C)noc2C)[C@H](OC(=O)Nc2c(C)noc2C)C[C@@H](C(=O)OC)[C@H]1C(=O)OC)S(=O)(=O)c1ccc(C)cc1,3.9,-3.4,69.5*,1.9,-2.1,-0.3
S=C(Nc1ccc(Cl)c(Cl)c1)N1CCCC1,-0.8,0.6,-3.5,0.6,-3.2,4.7
COc1cc(C(CCN2CCCC(C)C2)c2c(OC)cc(OC)c3c2OC(=O)CC3c2ccc(N(C)C)cc2)cc(OC)c1OC (stereo not drawn),19.9,nt,nt,nt,6.8,28.1
CN(C[C@@H]1[C@@H](c2ccccc2)[C@H](CO)N1C(=O)c1ccccc1)C(=O)C1CC1,-0.5,10.1,-1.0,0.9,nt,9.9
C[C@H]1CCCCO[C@H](CN(C)C(=O)Nc2ccc(C(F)(F)F)cc2)[C@@H](C)CN([C@@H](C)CO)C(=O)c2cc(NC(=O)c3ccccc3)ccc2O1,0.0,-3.0,3.1,-2.0,nt,-33.2
C[C@@H]1CN([C@@H](C)CO)C(=O)Cc2cc(NC(=O)Cc3ccccc3)ccc2O[C@H]1CN(C)C(=O)Nc1cccc2ccccc12,-3.3,2.0,43.4*,0.2,nt,2.6
CCC1=C(c2ccc(C)cc2)S(=O)(=O)N=C1N1CCC(C(=O)NCCCN2CCCCC2C)CC1 (stereo not drawn),0.9,-6.3,0.0,-0.7,4.0,115.4*
C[C@H](CO)N1C[C@H](C)[C@@H](CN(C)C(=O)Nc2ccc3c(c2)OCO3)Oc2c(NS(=O)(=O)c3ccc(F)cc3)cccc2C1=O,-2.2,-6.1,47.7*!,-1.7,-0.3,-1.9
O=C(C1CC1)N1C[C@H]2[C@@H](c3ccccc31)[C@H](CO)N2C(=O)c1ccccn1,-2.4,-2.7,1.7,-4.9,nt,-2.5
COc1ccc(-c2csc(C(NC(C)=O)c3cccc(F)c3)n2)cc1 (stereo not drawn),-0.9,1.3,-6.7,3.1,3.2,76.1*
O=C(COC(=O)Cc1cccs1)Nc1ccccc1Cl,nt,-1.9,9.9,-2.4,-1.4,nt
CCCN1C[C@H](C)[C@H](OC)CN(C)C(=O)c2ccc(NC(=O)c3cccc(F)c3)cc2OC[C@@H]1C,-0.1,-9.5,-9.8,-1.0,nt,-2.4
COCC(=O)Nc1ccc2c(c1)[C@@H]1C[C@@H](CC(=O)OC)O[C@H](CO)[C@@H]1O2,1.0,nt,19.4,1.8,nt,5.3
C[C@H]1O[C@H](O[C@H]2[C@H](O[C@@H]3CC[C@@]4(C)C(CC[C@]5(C)C4CC=C4[C@@H]6CC(C)(C)CC[C@]6(C(=O)O[C@@H]6O[C@H](CO)[C@@H](O)[C@H](O)[C@H]6O)CC[C@]45C)C3(C)C)O[C@H](C(=O)O)[C@@H](O)[C@@H]2O)[C@@H](O)[C@@H](O)[C@@H]1O (stereo partly drawn),-1.2,2.4,109.4*,3.4,nt,-5.9
CCOC(=O)C1(CCSC)NC(c2ccco2)C2C(=O)N(CC)C(=O)C21 (stereo not drawn),2.1,nt,nt,nt,8.4,104.3*
O=C(Nc1ccc(F)cc1)N[C@@H]1CC[C@@H](CCn2cc(-c3ccc(F)cc3)nn2)O[C@H]1CO,-2.6,6.5,21.7*,-1.2,nt,1.2
COc1ccc(S(=O)(=O)Nc2ccc3c(c2)CC(=O)N([C@H](C)CO)C[C@@H](C)[C@@H](CN(C)Cc2ccc(C(F)(F)F)cc2)O3)cc1,0.7,7.9,23.2*,6.9,nt,?
COc1ccccc1C(=O)Nc1ccc2c(c1)nc(CCNC(=O)c1ccco1)n2C,-1.4,3.4,-7.2,10.4*,8.6,-211.3
COc1cccc(-c2ccc3c(c2)[C@H]2[C@H](CCN2C(=O)c2ccc(F)cc2)[C@H](CO)N3)c1,-2.3,2.8,-19.1,-0.2,nt,15.4
SMILES,Cneo AK release,ERp5 inh,DENV2 CPE,CFTR F508del cor,PDI inh,C2C12 statin
C[C@H]1CNC(=O)c2c(C(=O)Nc3ccc(CNC(=O)OC(C)(C)C)cc3)ncn21,-0.8,-5.3,7.3,11.8*,-3.8,-0.7
C[C@H](O)C#Cc1cnc2c(c1)C(=O)N([C@@H](C)CO)C[C@@H](C)[C@@H](CN(C)C(=O)Cc1ccncc1)O2,114.8*,1.3,nt,-0.3,nt,0.7
CCOC(=O)N1CCN(C(=O)c2oc3ccc(S(=O)(=O)N4CCOCC4)cc3c2C)CC1,0.5,nt,nt,nt,4.8,95.4*
C[C@H](CO)N1C[C@H](C)[C@@H](CN(C)CC2CCCCC2)Oc2ccc(NC(=O)Nc3cccc4ccccc34)cc2C1=O,-0.1,-0.2,-0.4,-1.1,nt,96.0*
Cc1noc(C)c1NC(=O)N(C)C[C@@H]1Oc2c(cccc2N(C)C)C(=O)N([C@H](C)CO)C[C@@H]1C,2.2,4.0,23.8*,-1.8,nt,17.8
Cc1cc(C(=O)Nc2cccc3c2O[C@H](CN(C)S(=O)(=O)c2ccc(Cl)cc2)[C@H](C)CN([C@H](C)CO)C3=O)n(C)n1,-1.1,-4.7,-3.5,-0.6,nt,12.1
Cc1noc(C)c1NC(=O)N(C)C[C@@H]1OCCCC[C@H](C)Oc2ccc(NS(=O)(=O)c3cccs3)cc2C(=O)N([C@@H](C)CO)C[C@H]1C,-1.9,1.1,22.5*,0.5,nt,nt
O=C(CSC1=NCCN1)Nc1cccc([N+](=O)[O-])c1,5.8,-1.8,4.6,10.3*,5.3,34.4
CC(C)NC(=O)N1C[C@@H]2[C@H](c3ccccc31)[C@H](CO)N2Cc1ccc(Cl)cc1,-1.1,5.1,8.8,1.1,nt,-27.4
O=C(C[C@@H]1C[C@H]2c3cc(NS(=O)(=O)c4ccc(F)cc4)ccc3O[C@H]2[C@H](CO)O1)N1CCCCC1,-1.2,8.0,4.7,-0.4,nt,2.4
CC(C(=O)NCC1CCCO1)n1cccc1C(=O)c1ccccc1 (stereo not drawn),6.3,nt,nt,nt,-5.1,106.9*
CN(c1cccc(NC(=O)c2ccc(C(C)(C)C)cc2)c1)S(C)(=O)=O,-9.2,2.3,21.1*,-5.6,-1.6,-44.5
Cc1ccc(/C=N/NC(=O)c2c(-c3ccccc3)noc2C)c(O)c1,-4.8,1.6,-1.0,11.3*,-11.7,1.7
O=C(c1ccccn1)N1CC2(C1)[C@@H](c1ccccc1)[C@@H](CO)N2C(=O)CC1CC1,nt,5.8,34.6*,1.8,nt,nt
COc1ccccc1NC(=O)Nc1ccc2c(c1)C(=O)N(C)C[C@@H](OC)[C@H](C)CN[C@@H](C)CO2,-3.4,0.5,-11.8,6.4,nt,-31.4
